Results as given in ChEMBL document CHEMBL1126934, “Non-peptide ligands for opioid receptors. Design of kappa-specific agonists” (J Med Chem, 1993).

Experiments:
Mu-type opioid receptor = Mu-type opioid receptor (Rattus norvegicus, UniProt P33535); assay: Binding affinity for mu opioid receptor was evaluated by displacing [3H]- diprenorphine
Procedure, shortened: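 Rat brain minus cerebellum, homogenised in Tris-HCl pH 7.4, spun 40000g 30 min, membranes resuspended at 0.5 mg/mL protein in 50 mM Tris-HCl pH 7.6. Competition against [3H]diprenorphine; nonspecific binding defined with DAGO (100 nM). Ki via Cheng-Prusoff; triplicate curves, n = 5.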

Mus musculus = assay: Antinociceptive activity determined in mouse tail flick assay 30 min after sc injection (peak effect); format: functional; details: 0.5 h
Procedure, shortened: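 Male Swiss mice (20-25 g), tail flick nociceptive threshold, cutoff 8 s. Drug given sc; read 30 min after injection. ED50 with confidence limits by Litchfield and Wilcoxon method.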

[1] = biological target: Delta-type opioid receptor (Rattus norvegicus) (UniProt P33533); assay: Binding affinity for rat delta opioid receptor was evaluated by displacing [3H]- diprenorphine
Chain of Delta-type opioid receptor (Rattus norvegicus) (P33533 whole entry): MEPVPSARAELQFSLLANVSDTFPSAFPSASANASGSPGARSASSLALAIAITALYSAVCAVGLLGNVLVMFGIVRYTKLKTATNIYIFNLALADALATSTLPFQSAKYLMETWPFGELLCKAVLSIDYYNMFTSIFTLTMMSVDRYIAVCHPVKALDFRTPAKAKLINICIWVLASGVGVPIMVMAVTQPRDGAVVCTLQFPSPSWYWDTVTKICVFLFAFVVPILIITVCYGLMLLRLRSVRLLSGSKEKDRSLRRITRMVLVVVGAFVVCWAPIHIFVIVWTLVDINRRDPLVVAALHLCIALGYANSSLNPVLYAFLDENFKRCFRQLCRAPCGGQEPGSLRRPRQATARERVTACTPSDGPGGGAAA

[2] = biological target: T1, Kappa-type opioid receptor (Cavia porcellus, UniProt P41144); assay: Binding affinity for kappa opioid receptor was evaluated by displacing [3H]- diprenorphine
T1 sequence (P41144 whole entry): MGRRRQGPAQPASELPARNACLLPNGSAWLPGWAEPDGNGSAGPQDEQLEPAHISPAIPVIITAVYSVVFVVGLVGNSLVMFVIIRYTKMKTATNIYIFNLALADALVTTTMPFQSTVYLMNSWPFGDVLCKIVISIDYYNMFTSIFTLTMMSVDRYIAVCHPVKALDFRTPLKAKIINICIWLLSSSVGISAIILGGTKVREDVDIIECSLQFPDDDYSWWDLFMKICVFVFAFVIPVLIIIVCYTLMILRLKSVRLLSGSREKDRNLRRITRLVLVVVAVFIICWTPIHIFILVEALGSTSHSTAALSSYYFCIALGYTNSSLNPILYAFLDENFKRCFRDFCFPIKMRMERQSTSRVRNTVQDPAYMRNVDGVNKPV

[3] = biological target: T1, Kappa-type opioid receptor
[4] = biological target: T1, Kappa-type opioid receptor; remark: listed apart in the source

Chain of Mu-type opioid receptor (P33535 whole entry): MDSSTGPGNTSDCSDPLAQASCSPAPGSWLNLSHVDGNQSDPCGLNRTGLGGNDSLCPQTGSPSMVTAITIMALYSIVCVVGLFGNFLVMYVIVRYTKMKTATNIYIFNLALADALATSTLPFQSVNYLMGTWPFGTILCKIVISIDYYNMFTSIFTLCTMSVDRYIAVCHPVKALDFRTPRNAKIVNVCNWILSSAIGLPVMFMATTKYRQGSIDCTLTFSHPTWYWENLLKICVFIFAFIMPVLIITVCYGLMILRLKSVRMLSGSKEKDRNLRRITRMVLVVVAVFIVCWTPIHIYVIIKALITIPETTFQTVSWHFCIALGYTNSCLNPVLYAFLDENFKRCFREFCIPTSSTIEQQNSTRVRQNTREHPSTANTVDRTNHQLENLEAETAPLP

SMILES | Ki (Mu-type opioid receptor) | ED50 (Mus musculus) | Binding affinity [1] | Ki [2] | Ki [3] | Ki [4]
CCC12CCN(CC3CC3)C(C(=O)c3ccc(O)cc31)C2C (stereo not given) | 0.69 µM | – | – | – | – | –
CN1CC[C@]23c4c5ccc(O)c4O[C@H]2[C@@H](O)C=C[C@H]3[C@H]1C5 [MORPHINE] | – | 4.99 mg/kg | 1.22 µM | – | – | –
CCOC(=O)[C@]1(c2ccccc2)CC1CN1CC[C@@]2(C)c3cc(O)ccc3C[C@@H]1[C@@H]2C (stereo not given in full) | > 25 µM | – | > 25 µM | 4430 nM | – | –
C[C@H]1[C@H]2Cc3ccc(O)cc3[C@]1(C)CCN2CC1C[C@]1(C(=O)O)c1ccccc1 (stereo not given in full) | > 25 µM | – | – | > 25000 nM | – | –
CC1[C@H]2Cc3ccc(O)cc3[C@]1(C)CCN2CCCc1ccccc1 (stereo not given in full) | 0.825 µM | – | – | 1120 nM | – | –
COC(=O)[C@@]1(c2ccccc2)C[C@@H]1CN1CC[C@@]2(C)c3cc(O)ccc3C[C@@H]1[C@@H]2C | > 25 µM | – | > 25 µM | 2640 nM | – | –
CCCOC(=O)[C@]1(c2ccccc2)CC1CN1CC[C@@]2(C)c3cc(O)ccc3C[C@@H]1[C@@H]2C (stereo not given in full) | > 25 µM | – | > 25 µM | 6430 nM | – | –
CCCCOC(=O)[C@]1(c2ccccc2)CC1CN1CC[C@@]2(C)c3cc(O)ccc3C[C@@H]1[C@@H]2C (stereo not given in full) | > 25 µM | – | > 25 µM | > 25000 nM | – | –
COC(=O)[C@]1(c2ccccc2)C[C@@H]1CN1CC[C@@]2(C)c3cc(O)ccc3C[C@@H]1[C@@H]2C | > 25 µM | 4.52 mg/kg | > 25 µM | 866 nM | 2620 nM | 833 nM
COC(=O)[C@]1(c2ccccc2)C[C@H]1CN1CC[C@@]2(C)c3cc(O)ccc3C[C@@H]1[C@@H]2C | > 25 µM | – | > 25 µM | 240 nM | 926 nM | 224 nM
